According to ChEMBL document CHEMBL1909521, “A class of novel N-(1-methyl-β-carboline-3-carbonyl)-N'-(aminoacid-acyl)-hydrazines: aromatization leaded design, synthesis, in vitro anti-platelet aggregation/in vivo anti-thrombotic evaluation and 3D QSAR analysis” (Eur J Med Chem, 2011):
Where a name gives a salt, the structure may show the parent alone.

Experiments:
[1] = Antiaggregatory activity in pig platelets assessed as inhibition of platelet-activating factor-induced platelet aggregation after 5 mins; type: functional, cell-based; conditions: Sus scrofa
In short: (§1)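 Pig blood (6 pigs) was spun at 1000 rpm for 10 min to give PRP, then 1500 rpm for 10 min to give PPP. PRP was adjusted to 2×10^8 platelets/ml with autologous PPP. Compound (final 100 µM to 0.001 µM, diluted in NS) or NS was added before agonist: ADP 10 µM, AA 350 µM or PAF 0.1 µM final. Aggregation was read optically at 37 °C for 5 min, in sixplicate. IC50 came from the concentration–inhibition curve.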

[2] = Antiaggregatory activity in pig platelets assessed as inhibition of adenosine diphosphate-induced platelet aggregation after 5 mins; type: functional, cell-based; conditions: Sus scrofa; in short: as §1
[3] = Antiaggregatory activity in pig platelets assessed as inhibition of arachidonic acid-induced platelet aggregation after 5 mins; type: functional, cell-based; conditions: Sus scrofa; in short: as §1
Rattus norvegicus [4] = assay: Antithrombotic activity in Wister rat assessed as reduction of thrombus weight at 10 nmol/kg, po (reference value: 31.87 +/- 1.71 mg); type: functional
Rattus norvegicus [5] = assay: Antithrombotic activity in Wister rat assessed as reduction of thrombus weight at 10 nmol/kg, po (reference value: 28.21 +/- 1.11 mg); type: functional
Rattus norvegicus [6] = assay: Antithrombotic activity in Wister rat assessed as reduction of thrombus weight at 160 to 165 umol/kg, po (reference value: 31.87 +/- 1.71 mg); type: functional
Rattus norvegicus [7] = assay: Antithrombotic activity in Wister rat assessed as reduction of thrombus weight at 1 nmol/kg, po (reference value: 31.87 +/- 1.71 mg); type: functional
[8] = Antiplatelet activity in rabbit platelets assessed as inhibition of collagen-induced platelet aggregation; type: functional, cell-based; conditions: Oryctolagus cuniculus
Rattus norvegicus [9] = assay: Antithrombotic activity in Wister rat assessed as reduction of thrombus weight at 0.1 nmol/kg, po (reference value: 31.87 +/- 1.71 mg); type: functional
Rattus norvegicus [10] = assay: Antithrombotic activity in Wister rat assessed as reduction of thrombus weight at 0.01 nmol/kg, po (reference value: 31.87 +/- 1.71 mg); type: functional
Rattus norvegicus [11] = assay: Antithrombotic activity in po dosed Wister rat assessed as reduction of thrombus weight; type: functional, organism-based

| SMILES | IC50 [1] | IC50 [2] | IC50 [3] | Activity (Rattus norvegicus [4]) | Activity (Rattus norvegicus [5]) | Activity (Rattus norvegicus [6]) | Activity (Rattus norvegicus [7]) | IC50 [8] | Activity (Rattus norvegicus [9]) | Activity (Rattus norvegicus [10]) | Activity (Rattus norvegicus [11]) |
| --- | --- | --- | --- | --- | --- | --- | --- | --- | --- | --- | --- |
| Cc1nc(C(=O)NNC(=O)[C@@H](NC(=O)OC(C)(C)C)[C@@H](C)O)cc2c1[nH]c1ccccc12 | 31.9 µM | 531 µM | 4.7 µM | 22.87 mg | 20.24 mg | – | – | – | – | – | – |
| CC(=O)Oc1ccccc1C(=O)O [ASPIRIN] | – | – | – | – | – | 18.86 mg | – | – | – | – | – |
| Cc1nc(C(=O)NNC(=O)[C@@H](N)CC(C)C)cc2c1[nH]c1ccccc12 | 1.1 µM | 23 µM | 8.2 µM | – | – | – | 24.49 mg | – | – | – | – |
| Cc1nc(C(=O)NNC(=O)[C@@H](N)Cc2ccc(O)cc2)cc2c1[nH]c1ccccc12 | 37.4 µM | 74.6 µM | 1.7 µM | – | – | – | 18.56 mg | – | – | – | – |
| CC[C@H](C)[C@H](NC(=O)OC(C)(C)C)C(=O)NNC(=O)c1cc2c([nH]c3ccccc32)c(C)n1 | 1.4 µM | 51.1 µM | 2.4 µM | 23.3 mg | 20.62 mg | – | – | – | – | – | – |
| Cc1nc(C(=O)NNC(=O)[C@H](C)N)cc2c1[nH]c1ccccc12 | 47.4 µM | 58.9 µM | 6.7 µM | – | – | – | 24.39 mg | – | – | – | – |
| CC1=NCCc2c1[nH]c1cc(O)ccc21 [HARMALOL] | – | – | – | – | – | – | – | 130 µM | – | – | – |
| Cc1nc(C(=O)NNC(=O)[C@H](CC(C)C)NC(=O)OC(C)(C)C)cc2c1[nH]c1ccccc12 | 1.2 µM | 31.6 µM | 3.2 µM | 23.8 mg | 21.06 mg | – | – | – | – | – | – |
| Cc1nc(C(=O)NNC(=O)[C@H](Cc2ccc(O)cc2)NC(=O)OC(C)(C)C)cc2c1[nH]c1ccccc12 | 12.7 µM | 152 µM | 13 µM | 23.73 mg | 21 mg | – | – | – | – | – | – |
| Cc1nc(C(=O)NNC(=O)[C@@H](N)Cc2c[nH]c3ccccc23)cc2c1[nH]c1ccccc12 | 19.3 µM | 28.9 µM | 8.7 µM | – | – | – | 24.56 mg | – | – | – | – |
| Cc1nc(C(=O)NNC(=O)[C@H](Cc2cn(C(=O)OC(C)(C)C)cn2)NC(=O)OC(C)(C)C)cc2c1[nH]c1ccccc12 | 7.7 µM | 94.6 µM | 4.8 µM | 21.32 mg | 18.87 mg | – | – | – | – | – | – |
| CSCC[C@H](NC(=O)OC(C)(C)C)C(=O)NNC(=O)c1cc2c([nH]c3ccccc32)c(C)n1 | 52.9 µM | 417 µM | 21.7 µM | 20.96 mg | 18.55 mg | – | – | – | – | – | – |
| Cc1nc(C(=O)NNC(=O)[C@@H]2CCCN2C(=O)OC(C)(C)C)cc2c1[nH]c1ccccc12 | 134 µM | 166 µM | 20.6 µM | 23.04 mg | 20.39 mg | – | – | – | – | – | – |
| CC[C@H](C)[C@H](N)C(=O)NNC(=O)c1cc2c([nH]c3ccccc32)c(C)n1 | 5.6 µM | 74 µM | 3.6 µM | – | – | – | 23.12 mg | – | – | – | – |
| CSCC[C@H](N)C(=O)NNC(=O)c1cc2c([nH]c3ccccc32)c(C)n1 | 13.4 µM | 58.9 µM | 4.7 µM | – | – | – | 23.43 mg | – | – | – | – |
| Cc1nc(C(=O)NNC(=O)[C@@H](NC(=O)OC(C)(C)C)C(C)C)cc2c1[nH]c1ccccc12 | 50 µM | 156 µM | 3.7 µM | 24.01 mg | 24.01 mg | – | – | – | – | – | – |
| Cc1nc(C(=O)NNC(=O)[C@@H](N)CO)cc2c1[nH]c1ccccc12 | 52.9 µM | 50.9 µM | 9 µM | – | – | – | 24.78 mg | – | – | – | – |
| Cc1nc(C(=O)NNC(=O)[C@H](CC(=O)OCc2ccccc2)NC(=O)OC(C)(C)C)cc2c1[nH]c1ccccc12 | 196 µM | 117 µM | 5.2 µM | 21.44 mg | 18.97 mg | – | – | – | – | – | – |
| c1ccc2c(c1)[nH]c1cnccc12 [NORHARMANE] | – | – | – | – | – | – | – | 130 µM | – | – | – |
| Cc1nc(C(=O)NNC(=O)[C@H](Cc2c[nH]c3ccccc23)NC(=O)OC(C)(C)C)cc2c1[nH]c1ccccc12 | 4.3 µM | 21.7 µM | 0.6 µM | 21.52 mg | 19.04 mg | – | – | – | – | – | – |

| SMILES | IC50 [1] | IC50 [2] | IC50 [3] | Activity (Rattus norvegicus [4]) | Activity (Rattus norvegicus [5]) | Activity (Rattus norvegicus [6]) | Activity (Rattus norvegicus [7]) | IC50 [8] | Activity (Rattus norvegicus [9]) | Activity (Rattus norvegicus [10]) | Activity (Rattus norvegicus [11]) |
| --- | --- | --- | --- | --- | --- | --- | --- | --- | --- | --- | --- |
| Cc1nc(C(=O)NNC(=O)[C@@H](N)CCCCN)cc2c1[nH]c1ccccc12 | 52.9 µM | 58.9 µM | 4.1 µM | – | – | – | 23.3 mg | – | – | – | – |
| Cc1nc(C(=O)NNC(=O)[C@@H](N)CCC(=O)OCc2ccccc2)cc2c1[nH]c1ccccc12 | 64.3 µM | 58.9 µM | 2.3 µM | – | – | – | 18.8 mg | – | – | – | – |
| COc1ccc2c(c1)[nH]c1c(C)nccc12 [HARMINE] | – | – | – | – | – | – | – | 130 µM | – | – | – |
| Cc1nc(C(=O)NNC(=O)[C@H](CCCCNC(=O)OC(C)(C)C)NC(=O)OC(C)(C)C)cc2c1[nH]c1ccccc12 | 106 µM | 321 µM | 3.4 µM | 22.32 mg | 19.75 mg | – | – | – | – | – | – |
| Cc1nc(C(=O)NNC(=O)[C@@H](N)CC(=O)OCc2ccccc2)cc2c1[nH]c1ccccc12 | 52.9 µM | 81.7 µM | 3.7 µM | – | – | – | 23.23 mg | – | – | – | – |
| Cc1nc(C(=O)NNC(=O)[C@H](C)NC(=O)OC(C)(C)C)cc2c1[nH]c1ccccc12 | 162 µM | 118 µM | 20 µM | 22.67 mg | 20.06 mg | – | – | – | – | – | – |
| Cc1nc(C(=O)NNC(=O)CNC(=O)OC(C)(C)C)cc2c1[nH]c1ccccc12 | 348 µM | 722 µM | 20.7 µM | 26.83 mg | 23.74 mg | – | – | – | – | – | – |
| Cc1nc(C(=O)NNC(=O)[C@@H](N)C(C)C)cc2c1[nH]c1ccccc12 | 2 µM | 20.8 µM | 0.3 µM | – | – | – | 18.3 mg | – | 23.8 mg | 27.12 mg | Dose-dependent effect |
| Cc1nc(C(=O)NNC(=O)[C@@H]2CCCN2)cc2c1[nH]c1ccccc12 | 44.5 µM | 48.7 µM | 5.8 µM | – | – | – | 24.37 mg | – | – | – | – |
| Cc1nc(C(=O)NN)cc2c1[nH]c1ccccc12 | 92.8 µM | 110 µM | 32.9 µM | 26.66 mg | – | – | – | – | – | – | – |
| Cc1nccc2c1[nH]c1ccccc12 [HARMAN] | – | – | – | – | – | – | – | 130 µM | – | – | – |
| Cc1nc(C(=O)NNC(=O)[C@@H](N)Cc2cnc[nH]2)cc2c1[nH]c1ccccc12 | 42.5 µM | 25.7 µM | 0.2 µM | – | – | – | 18.1 mg | – | – | – | – |
| Cc1nc(C(=O)NNC(=O)[C@H](CCC(=O)OCc2ccccc2)NC(=O)OC(C)(C)C)cc2c1[nH]c1ccccc12 | 362 µM | 524 µM | 6.3 µM | 22.2 mg | 19.65 mg | – | – | – | – | – | – |
| Cc1nc(C(=O)NNC(=O)[C@H](CO)NC(=O)OC(C)(C)C)cc2c1[nH]c1ccccc12 | 119 µM | 276 µM | 19.9 µM | 21.1 mg | 18.67 mg | – | – | – | – | – | – |
| Cc1nc(C(=O)NNC(=O)[C@@H](N)CC(N)=O)cc2c1[nH]c1ccccc12 | 39.7 µM | 65.8 µM | 6.2 µM | – | – | – | 23.97 mg | – | – | – | – |
| Cc1nccc2c1[nH]c1cc(O)ccc12 [HARMOL HYDROCHLORIDE] | – | – | – | – | – | – | – | 130 µM | – | – | – |
| Cc1nc(C(=O)NNC(=O)[C@@H](N)[C@@H](C)O)cc2c1[nH]c1ccccc12 | 20.9 µM | 24.8 µM | 5.2 µM | – | – | – | 23.65 mg | – | – | – | – |
| COc1ccc2c3c([nH]c2c1)C(C)=NCC3 [HARMALINE] | – | – | – | – | – | – | – | 130 µM | – | – | – |
| Cc1nc(C(=O)NNC(=O)[C@H](CC(N)=O)NC(=O)OC(C)(C)C)cc2c1[nH]c1ccccc12 | 507 µM | 609 µM | 19.7 µM | 24.14 mg | 21.36 mg | – | – | – | – | – | – |
| Cc1nc(C(=O)NNC(=O)CN)cc2c1[nH]c1ccccc12 | 52.9 µM | 53.3 µM | 5.2 µM | – | – | – | 23.7 mg | – | – | – | – |
